The source of these data is ChEMBL document CHEMBL4033659, “Novel lipid-mimetic prodrugs delivering active compounds to adipose tissue” (Eur J Med Chem, 2017).

Molecules are shown by their SMILES.

Data set [1] deals with T1, Pancreatic triacylglycerol lipase (Sus scrofa, UniProt P00591).
T1 sequence (P00591 whole entry): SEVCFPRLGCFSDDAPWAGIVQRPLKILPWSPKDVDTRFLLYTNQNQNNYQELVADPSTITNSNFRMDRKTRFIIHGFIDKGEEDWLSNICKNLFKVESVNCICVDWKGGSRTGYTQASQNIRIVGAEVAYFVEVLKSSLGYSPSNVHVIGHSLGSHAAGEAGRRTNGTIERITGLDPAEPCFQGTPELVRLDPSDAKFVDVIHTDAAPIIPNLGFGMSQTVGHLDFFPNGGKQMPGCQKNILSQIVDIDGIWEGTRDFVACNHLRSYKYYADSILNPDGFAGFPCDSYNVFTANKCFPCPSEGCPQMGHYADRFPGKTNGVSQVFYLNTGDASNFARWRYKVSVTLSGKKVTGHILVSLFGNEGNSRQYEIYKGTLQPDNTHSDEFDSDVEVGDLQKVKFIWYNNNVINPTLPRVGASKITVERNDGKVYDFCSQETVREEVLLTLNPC
The data set is described as follows: Prodrug conversion assessed as porcine pancreatic lipase-mediated formation of 10-((4-(3,5-dimethoxystyryl)phenoxy)carbonylamino)decanoic acid by measuring hydrolysis rate constant K3 by HPLC/UV analysis. In kind it is ADME. Conditions: pig; call rule not given here.

Data set [2] concerns the target T1, Pancreatic triacylglycerol lipase. Kind of data set: Prodrug conversion assessed as porcine pancreatic lipase-mediated formation of 2-(10-((4-(3,5-dimethoxystyryl)phenoxy)carbonylamino)decanoyloxy)-3-hydroxypropyl oleate by measuring hydrolysis rate constant K1 by HPLC/UV analysis. Conditions: pig. Format: ADME.
Data set [3] in a line: Drug uptake in C57BL mouse visceral adipose tissue assessed as retention time at 176 umol/kg administered with high fat diet after 2 weeks by HPLC/UV analysis. Conditions: in vivo, po, 336 h. In kind it is ADME.
In a further data set the test system is Blood. The data set is described as follows: Drug uptake in C57BL mouse bloodstream at 176 umol/kg administered with high fat diet after 2 weeks by HPLC/UV analysis. In kind it is ADME, tissue-based. To be noted: po, 336 h. In short, it runs like this: (§1)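 Mice received the lipid-mimetic derivatives chronically for 2 weeks. Pterostilbene and its metabolites were then quantified in blood and organs, and values are reported as mean ± st. dev. across animals.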

A further data set relates to Liver. Kind of data set: Drug uptake in C57BL mouse liver at 176 umol/kg administered with high fat diet after 2 weeks by HPLC/UV analysis. In kind it is ADME, tissue-based. To be noted: in vivo, po, 336 h. In short, it runs like this:
as §1

The target of data set [4] is T1, Pancreatic triacylglycerol lipase. The data set is described as follows: Prodrug conversion assessed as porcine pancreatic lipase-mediated formation of 1,3-dihydroxypropan-2-yl 10-((4-(3,5-dimethoxystyryl)phenoxy)carbonylamino)decanoate by measuring hydrolysis rate constant K2 by HPLC/UV analysis. Conditions: pig. Format: ADME.
A short description of data set [5]: Drug uptake in C57BL mouse subcutaneous adipose tissue at 176 umol/kg administered with high fat diet after 2 weeks by HPLC/UV analysis. In kind it is ADME. To be noted: in vivo, po, 336 h. Put shortly: as §1
Data set [6] is described as follows: Drug uptake in C57BL mouse visceral adipose tissue at 176 umol/kg administered with high fat diet after 2 weeks by HPLC/UV analysis. Format: ADME. Conditions: in vivo, po, 336 h. In short, it runs like this: as §1
For data set [7], the target named is T1, Pancreatic triacylglycerol lipase. The data set is described as follows: Prodrug conversion assessed as porcine pancreatic lipase-mediated formation of 1-(10-((4-(3,5-dimethoxystyryl)phenoxy)carbonylamino)decanoyloxy)-3-hydroxypropan-2-yl oleate, 10-((4-(3,5-dimethoxystyryl)phenoxy)carbonylamino)decanoic acid by measuring hydrolysis rate constant K1 by HPLC/UV analysis. Format: ADME. Conditions: pig.

For data set [8] the target is unchanged. The data set is described as follows: Prodrug conversion assessed as porcine pancreatic lipase mediated formation of 10-((4-(3,5-dimethoxystyryl)phenoxy)carbonylamino)decanoic acid by measuring hydrolysis rate constant by HPLC/UV analysis. In kind it is ADME. Conditions: pig.
Data set [9] shares this target. The data set is described as follows: Prodrug conversion assessed as porcine pancreatic lipase-mediated formation of 10-((4-(3,5-dimethoxystyryl)phenoxy)carbonylamino)decanoic acid by measuring hydrolysis rate constant K2 by HPLC/UV analysis. Conditions: pig. Format: ADME.

Regarding `CCCCCCCC/C=C\CCCCCCCC(=O)OCC(COC(=O)CCCCCCC/C=C\CCCCCCCC)OC(=O)CCCCCCCCCNC(=O)Oc1ccc(/C=C/c2cc(OC)cc(OC)c2)cc1`, the K in [1] was 0.24 h⁻¹; in data set [2], 3.04 h⁻¹; in data set [4], 9.49 h⁻¹. The Retention time in [3] lay within 5.8 to 6.5 min. For the same compound, the Drug uptake entry was “Not Active” with Blood, “Active” in the data set on Liver, “Active” in data set [5] and “Active” in [6].

Turning to `CCCCCCCC/C=C\CCCCCCCC(=O)OCC(COC(=O)CCCCCCCCCNC(=O)Oc1ccc(/C=C/c2cc(OC)cc(OC)c2)cc1)OC(=O)CCCCCCC/C=C\CCCCCCCC` (stereo not given), the Drug uptake result in the data set with Blood is “Not Active”; in the data set with Liver it was “Active”; in data set [5] it was “Active”; in data set [6], “Active”. The K in data set [7] stood at 3.24 h⁻¹; in data set [8], 2.88 h⁻¹; in [9] it was 46.8 h⁻¹.
